Test results published in ChEMBL document CHEMBL1275335, “Design and synthesis of 2-arylbenzimidazoles and evaluation of their inhibitory effect against Chlamydia pneumoniae” (J Med Chem, 2010).
In brackets after ≈: the same amount, converted by molar mass. Activity calls are given as the source filed them. No cut-off for these calls is given here.

Experiments:
[1] = system: Escherichia coli; assay: Antibacterial activity against Escherichia coli ATCC 25922 assessed as inhibition of bacterial growth at 50 uM after 18 hrs by photometric method; assay type: functional, organism-based
Procedure, shortened: (§1)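 Bacteria were dispensed with 0.01% resazurin and compound, reaching a final 50 μM; ampicillin 25 μM was the control. After 18 h at 37 C, resazurin was read photometrically at 600 nm.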

[2] = system: Chlamydia pneumoniae; assay: Antibacterial activity against Chlamydia pneumoniae CWL029 infected in human HL cells assessed as inhibition of bacterial growth at 10 uM after 72 hrs by TR-FIA method; assay type: functional
Procedure, shortened: (§2)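 HL cells were seeded at 6×10^4/well in RPMI 1640 with 7.5% FBS, 2 mM glutamine and gentamicin, then infected 24 h later with CWL-029 at MOI 0.2 plus 0.5 μg/mL cycloheximide and centrifuged 1 h. Compounds were added in six replicates for 72 h at 37 C. After methanol fixation, wells were labelled with europium-conjugated chlamydial antibody (100 ng/mL, 30 min, 37 C) and read by time-resolved fluorescence; rifampicin 0.012 μM served as control.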

[3] = Cytotoxicity against human HL cells assessed as cell viability at 10 uM after 72 hrs by celltiter-glo analysis; assay type: cell-based; details: read-out: Activity
Procedure, shortened: (§3)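 After 72 h, viability was measured as intracellular ATP by CellTiter-Glo luminescence after partial medium replacement. Results are expressed as a percentage of cells given DMSO-adjusted medium.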

[4] = system: Staphylococcus aureus; assay: Antibacterial activity against Staphylococcus aureus ATCC 25923 assessed as inhibition of bacterial growth at 50 uM after 18 hrs by photometric method; assay type: functional; procedure, shortened: as §1
[5] = system: Chlamydia pneumoniae; assay: Antibacterial activity against Chlamydia pneumoniae CV6 infected in human Hep2 cells assessed as minimal chlamydiocidal activity after 72 hrs by fluorescence assay; assay type: functional, HEp-2; details: CV6, 72 h
Procedure, shortened: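 CV-6 was grown in HEp-2 cells under 2-fold compound dilutions (MEM, cycloheximide 1 μg/mL, 72 h, 35 C). Drug medium was then removed, wells washed with PBS pH 7.4 and fed drug-free medium. Monolayers were disrupted, passed onto fresh monolayers, incubated and stained with fluorescein anti-LPS mAb. MCC is the lowest concentration giving no IFU in the antibiotic-free passage; run in duplicate.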

[6] = system: Chlamydia pneumoniae; assay: Chlamydiostatic activity against Chlamydia pneumoniae CV6 infected in human Hep2 cells after 72 hrs by fluorescence assay; assay type: functional, HEp-2; details: CV6, 72 h
Procedure, shortened: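 Confluent HEp-2 monolayers on coverslips were centrifuged with C. pneumoniae CV-6 (10^3 IFU/mL; 1700g, 45 min, 35 C). Medium was replaced with MEM containing cycloheximide 1 μg/mL and serial 2-fold compound dilutions. After 72 h at 35 C, 5% CO2, inclusions were stained with fluorescein-conjugated anti-Chlamydia LPS mAb. MIC is the lowest concentration with no IFU; titrations were run in duplicate.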

[7] = system: HL; assay: Cytotoxicity against human HL cells at 2.5 uM after 72 hrs by celltiter-glo analysis; assay type: cell-based; procedure, shortened: as §3
[8] = system: Chlamydia pneumoniae; assay: Antibacterial activity against Chlamydia pneumoniae CWL029 infected in human HL cells after 72 hrs by TR-FIA method; assay type: functional, cell-based; details: in the assay text read “immunofluorescence method” for “TR-FIA method”; procedure, shortened: as §2

Row | MIC [6] [µM] | IC50 [8] [µM] | SMILES | growth inhibition (GI) [1] | inhibition at 10 µM [2] [%] | viability at 72 h, 10 µM [3] [%] | growth inhibition (GI) [4] | MCC [5] [µM] | Activity [7] | inhibition of growth at 50 µM ([4]; ATCC 25923, 18 h, read-out: GI) [%]
1 |  |  | COc1ccc2[nH]c(-c3cccc(NC(=O)c4cccs4)c3)nc2c1 | inactive | 74 | 98 | inactive |  |  | 
2 |  |  | Cc1c(NC(=O)c2cccs2)cccc1-c1nc2ccccc2[nH]1 | inactive | 59 | 87 | inactive |  |  | 
3 |  |  | O=C(Nc1cccc(-c2nc3ccccc3[nH]2)c1)c1ccccc1C(F)(F)F | inactive | 96 | 80 | inactive |  |  | 
4 |  |  | O=C(Nc1cccc(-c2nc3ccccc3o2)c1)c1cccs1 |  | 61 | 94 |  |  |  | 
5 |  |  | O=S(=O)(Nc1cccc(-c2nc3ccccc3[nH]2)c1)c1ccccc1 | inactive | 0 | 77 | inactive |  |  | 
6 | 0.17 (≈ 0.125 µg/mL) |  | CC[C@H]1OC(=O)[C@H](C)[C@@H](O[C@H]2C[C@@](C)(OC)[C@@H](O)[C@H](C)O2)[C@H](C)[C@@H](O[C@@H]2O[C@H](C)C[C@H](N(C)C)[C@H]2O)[C@](C)(O)C[C@@H](C)C(=O)[C@H](C)[C@@H](O)[C@]1(C)O [ERYTHROMYCIN] |  |  |  |  | 0.17 |  | 
7 |  |  | CC(=O)Nc1cccc(-c2nc3ccccc3[nH]2)c1 | inactive | 0 | 100 | inactive |  |  | 
8 |  |  | CC(C)(C)C(=O)Nc1cccc(-c2nc3ccccc3[nH]2)c1 | inactive | 0 | 98 | inactive |  |  | 
9 |  |  | COc1cccc(C(=O)Nc2cccc(-c3nc4ccccc4[nH]3)c2)c1 | inactive | 98 | 97 | inactive |  |  | 
10 |  |  | O=C(Nc1cccc(-c2nc3ccccc3[nH]2)c1)c1ccccc1 | inactive | 99 | 98 | inactive |  |  | 
11 |  |  | O=C(Cc1cccs1)Nc1cccc(-c2nc3ccccc3[nH]2)c1 | inactive | 70 | 107 | inactive |  |  | 
12 | 24.5 (≈ 7.83 µg/mL) |  | O=C(Nc1cccc(-c2nc3ccccc3[nH]2)c1)C1CCCCC1 | inactive | 100 | 94 | inactive | 24.5 | Non-toxic | 
13 |  |  | COc1ccc(-c2nc3ccccc3[nH]2)cc1NC(=O)c1cccs1 | inactive | 52 | 101 | inactive |  |  | 
14 | 196 (≈ 62.6 µg/mL) |  | O=C(Nc1cccc(-c2nc3ccccc3[nH]2)c1)c1cccs1 | inactive | 89 | 98 | inactive | > 196 | Non-toxic | 
15 | 3.2 (≈ 1.05 µg/mL) | 2 | Cc1cccc(C(=O)Nc2cccc(-c3nc4ccccc4[nH]3)c2)c1 | inactive | 98 | 99 | inactive | 3.2 | Non-toxic | 
16 |  |  | O=C(Nc1cccc(-c2nc3ccccc3[nH]2)c1)c1cccc(F)c1 | inactive | 58 | 101 | inactive |  |  | 
17 |  |  | O=C(Nc1cccc(-c2nc3ccccc3[nH]2)c1)c1ccoc1 | inactive | 78 | 101 | inactive |  |  | 

Row | MIC [6] [µM] | IC50 [8] [µM] | SMILES | growth inhibition (GI) [1] | inhibition at 10 µM [2] [%] | viability at 72 h, 10 µM [3] [%] | growth inhibition (GI) [4] | MCC [5] [µM] | Activity [7] | inhibition of growth at 50 µM ([4]; ATCC 25923, 18 h, read-out: GI) [%]
18 |  |  | O=C(Nc1ccc(-c2nc3ccccc3[nH]2)cc1)c1cccs1 | inactive | 0 | 96 | inactive |  |  | 
19 | > 196 |  | O=C(Nc1cccc(-c2nc3ccccc3[nH]2)c1)c1ccsc1 | inactive | 68 | 98 | inactive | > 196 | Non-toxic | 
20 |  |  | O=C(Nc1cccc(-c2nc3ccccc3[nH]2)c1)c1cccc(Cl)c1 | inactive | 94 | 106 | inactive |  |  | 
21 |  |  | Cc1cccc2[nH]c(-c3cccc(NC(=O)c4cccs4)c3)nc12 | inactive | 89 | 102 | inactive |  |  | 
22 |  |  | O=C(Nc1cccc(-c2ncc[nH]2)c1)c1ccsc1 |  | 0 | 133 |  |  |  | 
23 | 12.6 (≈ 4.2 µg/mL) |  | Cc1ccc2[nH]c(-c3cccc(NC(=O)c4cccs4)c3)nc2c1 | inactive | 99 | 95 | inactive | 12.6 | Non-toxic | 
24 | 6.1 (≈ 2 µg/mL) |  | Cc1ccccc1C(=O)Nc1cccc(-c2nc3ccccc3[nH]2)c1 | inactive | 99 | 90 | inactive | 24.5 | Non-toxic | 
25 |  |  | COC(=O)c1cccc(C(=O)Nc2cccc(-c3nc4ccccc4[nH]3)c2)c1 | inactive | 99 | 99 | inactive |  |  | 
26 |  |  | O=C(Nc1cccc(-c2nc3ccccc3[nH]2)c1)c1ccco1 | inactive | 45 | 98 | inactive |  |  | 
27 | 3.2 (≈ 1.22 µg/mL) | 3 | O=C(Nc1cccc(-c2nc3ccccc3[nH]2)c1)c1cccc(C(F)(F)F)c1 | inactive | 99 | 69 |  | 50.4 | Non-toxic | 85
28 | 12.6 (≈ 4.4 µg/mL) |  | COc1ccc2[nH]c(-c3cccc(NC(=O)c4ccsc4)c3)nc2c1 | inactive | 73 | 95 | inactive | 12.6 | Non-toxic | 
29 |  |  | O=C(Nc1cccc(-c2ncc[nH]2)c1)c1cccs1 |  | 0 | 115 |  |  |  | 
30 |  |  | COc1ccccc1C(=O)Nc1cccc(-c2nc3ccccc3[nH]2)c1 | inactive | 0 | 107 | inactive |  |  | 
31 |  |  | Cn1c(-c2cccc(NC(=O)c3cccs3)c2)nc2ccccc21 | inactive | 0 | 102 | inactive |  |  | 
32 |  |  | O=C(Nc1cccc(-c2nc3ccccc3[nH]2)c1)c1cscn1 | inactive | 39 | 98 | inactive |  |  | 
33 | 196 (≈ 69.4 µg/mL) |  | O=C(Nc1cccc(-c2nc3cc(Cl)ccc3[nH]2)c1)c1cccs1 | inactive | 89 | 92 | inactive | > 196 | Non-toxic | 
34 |  |  | Cn1cccc1C(=O)Nc1cccc(-c2nc3ccccc3[nH]2)c1 | inactive | 80 | 104 | inactive |  |  | 
